Test results taken from ChEMBL document CHEMBL2203198, “Prodrugs of a CXC Chemokine-12 (CXCL12) Neutraligand Prevent Inflammatory Reactions in an Asthma Model in Vivo” (ACS Med Chem Lett, 2012).
≈ marks a conversion by molar mass, not a printed value. Calls of active or inactive are those of the source. The rule behind the calls is not given here.

Assays:
Mus musculus [1] = assay: Antiinflammatory activity in ovalbumin sensitized Balb/c mouse hypereosinophilia model assessed as inhibition of neutrophil recruitment at 30 nmol/kg administered intranasally 2 hrs prior to ovalbumin challenge measured 24 hrs post the last ovalbumin challenge by BAL analysis; format: functional, organism-based
Procedure, shortened: (§1)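 8-day airway hypereosinophilia model in OVA-sensitized mice; OVA (10 μg in 25 μL saline, 12.5 μL/nostril) given intranasally on days 5, 6, 7 under ip ketamine 50 mg/kg/xylazine 3.33 mg/kg. Compound in PBS (25 μL) given intranasally 2 h before each challenge. BAL cell counts by hemocytometer plus Hemacolor-stained cytospin differentials (≥400 cells), as absolute numbers; n = 6 mice/group.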

Mus musculus [2] = assay: Prodrug activation in ovalbumin sensitized Balb/c mouse hypereosinophilia model assessed as chalcone-4 release in lungs at 30 nmol/kg administered intranasally; format: organism-based; details: in vivo, inhaled_or_intranasal
Mus musculus [3] = assay: Antiinflammatory activity in ovalbumin sensitized Balb/c mouse hypereosinophilia model assessed as inhibition of lymphocyte recruitment at 30 nmol/kg administered intranasally 2 hrs prior to ovalbumin challenge measured 24 hrs post the last ovalbumin challenge by BAL analysis; format: functional, organism-based; procedure, shortened: as §1
[4] = Half life in mouse lung homogenate by LC-MS analysis; format: ADME, tissue-based
Procedure, shortened: (§2)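 Freshly prepared compound solutions (10 μM) incubated at 37 °C in PBS, mouse serum or mouse lung homogenate. Parent and released product followed by LC-MS, RP-HPLC on C18 with ammonium acetate pH 7.4/acetonitrile gradient, 365 nm detection. Half-life taken from disappearance over time.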

[5] = Solubility of the compound in HEPES buffer at pH 7.4 after 24 hrs; format: physicochemical
Procedure, shortened: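 Thermodynamic solubility in aqueous HEPES buffer, pH 7.4, 22 °C, after 24 h incubation; tested up to 30 mM.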

[6] = Half life in mouse serum by LC-MS analysis; format: ADME, cell-free; procedure, shortened: as §2
[7] = Half life in PBS buffer by LC-MS analysis; format: physicochemical; procedure, shortened: as §2
Mus musculus [8] = assay: Antiinflammatory activity in ovalbumin sensitized Balb/c mouse hypereosinophilia model assessed as inhibition of macrophage recruitment at 30 nmol/kg administered intranasally 2 hrs prior to ovalbumin challenge measured 24 hrs post the last ovalbumin challenge by BAL analysis; format: functional, organism-based; procedure, shortened: as §1
Mus musculus [9] = assay: Antiinflammatory activity in ovalbumin sensitized Balb/c mouse hypereosinophilia model assessed as inhibition of eosinophil recruitment at 30 nmol/kg administered intranasally 2 hrs prior to ovalbumin challenge measured 24 hrs post the last ovalbumin challenge by BAL analysis; format: functional; details: inhaled or nasal; procedure, shortened: as §1
[10] = target: T1, C-X-C chemokine receptor type 4 (Homo sapiens, UniProt P61073); assay: Inhibition of EGFP-tagged human CXCR4 expressed in HEK293 cells assessed as inhibition of CXCL12-TR binding at 5 uM incubated for 5 mins prior to CXCL12-TR addition by FRET assay; format: cell-based
Procedure, shortened: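 Binding of Texas Red-labelled CXCL12 (100 nM) to EGFP-tagged CXCR4 read by FRET as real-time decline of EGFP emission at 510 nm. Compound tested at 5 μM; percent inhibition of binding reported.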

Mus musculus [11] = assay: Antiinflammatory activity in ovalbumin sensitized Balb/c mouse hypereosinophilia model assessed as inhibition of macrophage recruitment at 22 nmol/kg administered intranasally 2 hrs prior to ovalbumin challenge for 3 days; format: functional, organism-based; procedure, shortened: as §1
Mus musculus [12] = assay: Antiinflammatory activity in ovalbumin sensitized Balb/c mouse hypereosinophilia model assessed as inhibition of eosinophil recruitment administered intranasally 2 hrs prior to ovalbumin challenge for 3 days; format: functional, organism-based; procedure, shortened: as §1
Mus musculus [13] = assay: Antiinflammatory activity in ovalbumin sensitized Balb/c mouse hypereosinophilia model assessed as inhibition of neutrophil recruitment at 22 nmol/kg administered intranasally 2 hrs prior to ovalbumin challenge for 3 days; format: functional, organism-based; procedure, shortened: as §1
Mus musculus [14] = assay: Antiinflammatory activity in ovalbumin sensitized Balb/c mouse hypereosinophilia model assessed as inhibition of lymphocyte recruitment at 22 nmol/kg administered intranasally 2 hrs prior to ovalbumin challenge for 3 days; format: functional, organism-based; procedure, shortened: as §1
Mus musculus [15] = assay: Prodrug activation in ovalbumin sensitized Balb/c mouse hypereosinophilia model assessed as chalcone-4 release in lungs at 22 nmol/kg administered intranasally after 15 mins; format: organism-based; details: in vivo, inhaled_or_intranasal, 0.25 h
Procedure, shortened: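 LC-MS detection of released parent chalcone in mouse lung tissue 15 min after intranasal dosing of prodrug.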

Mus musculus [16] = assay: Antiinflammatory activity in ovalbumin sensitized Balb/c mouse hypereosinophilia model assessed as inhibition of eosinophil recruitment at 22 nmol/kg administered intranasally 2 hrs prior to ovalbumin challenge for 3 days; format: functional; procedure, shortened: as §1
[17] = target: T1, C-X-C chemokine receptor type 4; assay: Inhibition of EGFP-tagged human CXCR4 expressed in HEK293 cells assessed as inhibition of CXCL12-TR binding incubated for 5 mins prior to CXCL12-TR addition by FRET assay; format: cell-based

T1 sequence (P61073 whole entry): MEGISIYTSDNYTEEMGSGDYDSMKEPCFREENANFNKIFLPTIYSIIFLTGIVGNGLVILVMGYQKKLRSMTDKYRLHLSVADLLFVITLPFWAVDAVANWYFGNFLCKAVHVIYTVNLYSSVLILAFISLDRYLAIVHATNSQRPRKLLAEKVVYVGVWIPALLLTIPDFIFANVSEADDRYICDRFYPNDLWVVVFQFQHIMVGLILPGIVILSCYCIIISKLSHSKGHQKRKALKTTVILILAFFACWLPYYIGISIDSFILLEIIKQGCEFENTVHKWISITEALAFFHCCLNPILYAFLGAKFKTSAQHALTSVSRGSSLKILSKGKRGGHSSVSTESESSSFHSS

| half-life [4] | solubility at 24 h [5] | half-life [6] | half-life [7] | inhibition [10] | Ki [17] | Compound | inhibition (Mus musculus [1]) | Drug metabolism (Mus musculus [2]) | inhibition (Mus musculus [3]) | inhibition (Mus musculus [8]) | inhibition in vivo at 0.03 µmol/kg (Mus musculus [9]) | inhibition (Mus musculus [11]) | IC50 (Mus musculus [12]) | inhibition (Mus musculus [13]) | inhibition (Mus musculus [14]) | Drug metabolism (Mus musculus [15]) | inhibition in vivo at 0.022 µmol/kg (Mus musculus [16]; inhaled or nasal) | inhibition (Mus musculus [16]) |
| --- | --- | --- | --- | --- | --- | --- | --- | --- | --- | --- | --- | --- | --- | --- | --- | --- | --- | --- |
| < 0.0833 h | 42 µM | < 0.0833 h | 0.2 h | 15% |  | COc1cc(/C=C/C(=O)c2ccc(Cl)cc2)ccc1OC(=O)[C@H](N)CO.Cl | Active | Active | Active | inactive | 67% |  |  |  |  |  |  |  |
| < 0.25 h | > 30000 µM | 2 h | > 10 h | 5% |  | COc1cc(/C=C/C(=O)c2ccc(Cl)cc2)ccc1OP(=O)([O-])[O-].[Na+].[Na+] | Active | Active | Active | inactive | 64% | inactive | 10 nmol/kg | Active | Active | Active | 56% |  |
| > 6 h | 9 µM (≈ 2.6 µg/mL) | > 10 h | > 10 h | 90% | 53 nM | COc1cc(/C=C/C(=O)c2ccc(Cl)cc2)ccc1O |  | Active |  |  |  | inactive |  | inactive | inactive |  |  | inactive |
| 0.5 h | 1430 µM | > 10 h | > 10 h | 4% |  | COc1cc(/C=C/C(=O)c2ccc(Cl)cc2)ccc1OS(=O)(=O)[O-].[Na+] | Active | Active | Active | inactive | 69% |  |  |  |  |  |  |  |
